From PubChem
The list is not random: actives were taken first. Their share in the collection is about 3.8%.
KCNK9 inh: human KCNK9 channel inhibition | B-score at 10 µM | actives 1.2% (n = 310,000) | Q9NPC2 | HEK293 KCNK9, FluxOR thallium flux fluorescence; hits give low values;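 active means ratio B-score over 3 SD below the library mean, with starting fluorescence within 5 SD of its mean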;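 further: negative B-score means less thallium flux so channel inhibition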
Target sequence (Q9NPC2 whole entry, looked up): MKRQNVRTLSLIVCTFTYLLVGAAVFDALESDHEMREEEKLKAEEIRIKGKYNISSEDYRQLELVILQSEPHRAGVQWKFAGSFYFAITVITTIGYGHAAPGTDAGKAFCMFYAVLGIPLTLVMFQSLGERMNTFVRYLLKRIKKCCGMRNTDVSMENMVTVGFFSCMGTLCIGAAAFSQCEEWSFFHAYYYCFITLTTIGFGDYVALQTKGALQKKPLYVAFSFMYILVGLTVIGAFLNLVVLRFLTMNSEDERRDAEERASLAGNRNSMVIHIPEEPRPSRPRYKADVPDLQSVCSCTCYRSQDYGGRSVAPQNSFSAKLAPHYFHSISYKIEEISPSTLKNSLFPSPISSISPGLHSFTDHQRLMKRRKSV
KCNK3 inh: human KCNK3 channel inhibition, primary screen; CHO-KCNK3 thallium flux, FluxOR fluorescence; hits give low values; B-score at 10 µM; actives 0.84% (n = 340,000);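 active means B-score under library mean minus 4 SD, starting fluorescence ratio at most library mean plus 5 SD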;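 further: more negative B-score means stronger inhibition of thallium flux through KCNK3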
KCNQ1 block: blocks the human KCNQ1 potassium channel. P51787. AID 2642. B-score at 10 µM. actives 1.3% (n = 310,000). CHO-K1 KCNQ1, FluxOR thallium flux fluorescence; hits give high values;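 active means compounds whose thallium flux B-score, printed positive for inhibition, exceeds three library SD while starting fluorescence stays within three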;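 further: channel opened by potassium depolarization with thallium stimulus after 20 min compound exposure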
Kir21 inh: blocks the mouse Kir2.1 inward-rectifier potassium channel; AID 1672; HEK293-Kir2.1, FluxOR thallium flux fluorescence; hits give low values; B-score at 10 µM; P35561; actives 0.85% (n = 310,000);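 active means fluorescence ratio B-score at or below minus 3 SD of library scores, with starting-brightness B-score within 2 SD, cut at about -4.2 in these data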;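 further: channel flux triggered by added potassium and thallium sulfate stimulus; B-score of peak minus minimum fluorescence over baseline after thallium stimulus; more negative B-score means stronger Kir2.1 block with less thallium influx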
hERG protect: hERG (human) protection from proarrhythmic block; Q12809; CHO-hERG, FluxOR thallium flux, dofetilide IC70 present; activation (rescue from dofetilide block), less the hit threshold, % at 10 µM; actives 0.51% (n = 310,000); AID 1511;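 active means activation above the mean of controls blocked by dofetilide plus 5 SD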;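 further: thallium influx through hERG after potassium depolarization seen as dye fluorescence rise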
KCNQ1 pot: human KCNQ1 channel potentiation or activation; actives 0.35% (n = 310,000); P51787; B-score at 10 µM; CHO-K1 KCNQ1, thallium flux FluxOR fluorescence; hits give high values;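 active means fluorescence ratio B-score, a plate-corrected score, at least three library SD, with initial intensity B-score within 5 SD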
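Medium – assay buffer, equal DMSO in all wells · Material – CHO-K1 cell line with stable KCNQ1 potassium channel expression · Signal – kinetic FluxOR thallium fluorescence, 10-s 1-Hz baseline, 110-s post-stimulus read · Compound – single concentration per compound, DMSO matched to controls · Schedule – 37 °C overnight plating, 90-min dark dye load, 20-min compound pretreatment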
* marks the source's active call; other numbers are inactive results; i = inactive; . = no result shown.

SMILES	KCNK9 inh	KCNK3 inh	KCNQ1 block	Kir21 inh	hERG protect	KCNQ1 pot
CC1CCN(CCOc2ccc(OCc3ccccc3)cc2)CC1	i	i	i	-7.1*	-12	i
N#C/C(=N\Nc1ccc(Cl)cc1)C(N)=S	i	i	6*	-0.44	-12	i
CC(C)(C)C1CCc2c(C(=O)NNC(=O)CCCC(=O)O)csc2C1 (stereo unspecified)	i	i	i	1.1	-1	i
C=CCn1c(COc2ccc(Cl)cc2)nnc1SCC(=O)N/N=C/c1cccc(O)c1	i	i	i	1.1	-9	i
O=S(=O)(c1ccc(Cl)cc1)N1CCC(c2nc3ccccc3[nH]2)CC1	i	i	i	-0.84	-3	i
CCc1ccc2c(CN3CCN(S(=O)(=O)c4ccccc4F)CC3)cc(=O)oc2c1	.	i	.	.	.	.
CCOC(=O)c1c(-c2ccccc2)oc2ccc(O)c(CN(C)C)c12	i	i	i	-6.4*	-6	i
CCC(C)NCCOCCOc1ccc(Cl)c2ccccc12 (stereo unspecified)	i	i	i	-9.7*	-15	i
Cc1ccc(CNC(=O)C2CC(c3ccccc3[N+](=O)[O-])=NO2)cc1 (stereo unspecified)	i	i	i	1.4	-6	i
C/C(=N\NC(=O)c1nn(C)c(C)c1Br)c1ccc(NC(=O)c2ccoc2C)cc1	-7.9*	i	i	-0.75	-5	i
O=C(N/N=C/c1ccc([N+](=O)[O-])o1)c1cn(-c2ccccc2)nc1-c1ccc(Cl)cc1	i	i	i	1.2	8.3*	i
Cc1ccccc1CN(C)CC(=O)NC(C)CCc1ccccc1 (stereo unspecified)	i	i	i	-11*	-11	i
COc1ccc(-n2nc([N+](=O)[O-])c(=NCCc3cccc(C)c3)n2O)cc1	i	i	i	0.48	-7	i
CC(C)CC(NC(=O)c1ccc(Cl)cc1)C(=O)OCC(=O)c1ccc2c(c1)NC(=O)CO2 (stereo unspecified)	i	i	i	-0.88	-7	13*
CCN1CCCC1CNS(=O)(=O)c1ccc(Br)cc1 (stereo unspecified)	i	i	i	0.85	-3	i
Cc1nc(-c2nnc(SCC(=O)Nc3cc(Cl)cc(Cl)c3)n2C)cs1	i	i	i	0.61	-9	i
Cc1ccccc1-n1c(SCC(=O)Nc2ccc3c(c2)OCO3)nnc1-c1ccccn1	i	i	i	-2.9	-6	i
c1cncc(CSc2nnc(-c3cccnc3)n2Cc2ccco2)c1	i	.	i	-1.6	-11	i
O=C(Cc1coc2cc3c(cc12)CCC3)NCC1(N2CCCCC2)CCCCC1	i	i	i	-4.7*	-4	i
CN1CCS/C1=C\C=C1/SC(=S)N(CC(=O)O)C1=O	i	i	11*	-12	-30	i
Oc1c(N=NC(=S)Nc2ccccc2F)c2ccccc2n1Cc1ccc(F)cc1	i	i	i	1.9	55*	15*
CC(C)(C)c1ccc(-c2nnc(SCCC#N)n2C2CCCC2)cc1	i	i	6*	0.5	-18	i
COc1ccccc1CN(C)CC(=O)Nc1ccc(Cl)cc1F	i	i	i	-2.3	-19	i
CN(CCOc1ccccc1)CC(=O)Nc1cc([N+](=O)[O-])ccc1Cl	i	i	i	-4.7*	-12	i
NC(=O)NC1CCCc2c1[nH]c1ccc(Cl)cc21 (stereo unspecified)	i	i	i	-0.05	-13	i
SMILES	KCNK9 inh	KCNK3 inh	KCNQ1 block	Kir21 inh	hERG protect	KCNQ1 pot
COC(=O)C(C)n1nc(C)n(-c2ccc(C)cc2)c1=O (stereo unspecified)	i	i	i	0.93	-11	i
CCC1=NN2C(=N)/C(=C\c3cccn3-c3ccc(Br)cc3)C(=O)N=C2S1	i	i	i	1.9	-8	i
CC(C(=O)N1c2ccccc2CCc2ccccc21)n1nnc(-c2ccc(N(C)C)cc2)n1 (stereo unspecified)	i	i	i	2.1	-2	i
FC(F)Sc1ccc(NC(=S)NCC2CCCCC2)cc1	-7.3*	i	9*	-0.14	-16	i
CC(=O)Nc1ccc(OCC(=O)NCCc2ccccc2)cc1	i	i	i	2	-12	i
Cc1ccc(Nc2nc(Cl)nc(NC(C)(C)C)n2)cc1	i	i	i	-0.18	-7	i
CC(=O)Nc1ccc(OCCOc2ccc([N+](=O)[O-])cc2)cc1	i	i	i	-0.41	-4	i
CCCn1c(-c2ccccc2)cc(SC)c(C#N)c1=O	i	i	i	0.03	-4	i
CCOc1cc(/C=C2\N=C(SC)SC2=O)cc([N+](=O)[O-])c1OC(C)=O	i	i	12*	-0.5	-25	i
COc1ccc(Nc2c3c(nc4ccccc24)CCCC3)cc1OC	i	i	i	0	-7	i
CCN(CC)S(=O)(=O)c1cccc(-c2nnc(SCC(N)=O)n2C)c1	i	i	i	-0.49	-17	i
CCCCn1c(N)c(N(CCOC)C(=O)C2CCN(S(=O)(=O)c3ccc(C)cc3C)CC2)c(=O)[nH]c1=O	i	i	i	-2.8	-5	i
Cc1cc2ccccn2c1C(=O)c1ccc(F)cc1	-7.2*	i	i	-0.52	-6	i
CCN1CCN(CC(=O)Nc2cc(C)c(C)cc2[N+](=O)[O-])CC1	i	i	i	0.01	-7	i
O=C(Nc1cccc(Cl)c1)N1CCN2C(=O)c3ccccc3C12c1ccccc1 (stereo unspecified)	i	i	11*	0.93	-11	i
CCCC(C(=O)NC(C)(C)C)N(CC1CCCO1)C(=O)CNS(=O)(=O)c1ccc(F)cc1 (stereo unspecified)	i	i	i	-1.1	-5	i
O=[N+]([O-])c1ccc2c(c1)C=C1CCCCC1(N1CCCCC1)O2 (stereo unspecified)	-7.4*	i	i	0.97	-8	i
CCN=C1S/C(=C\c2ccc(O)c(OCC)c2)C(=O)N1CC	i	i	i	-5.7*	-17	i
CCCCCCSC1=C(C#N)C(c2ccccc2)CC(=O)N1 (stereo unspecified)	-7.2*	i	i	-2.5	2	i
CC(Sc1nc2ncc(Cl)cc2[nH]1)C(=O)NC1(C#N)CCCCC1 (stereo unspecified)	.	i	.	.	.	.
C=CCn1c(COc2ccccc2)nnc1SC(C)C(=O)N/N=C/c1cc(Cl)ccc1O (stereo unspecified)	i	i	7*	0.05	-13	i
